Reference: ChEMBL document CHEMBL1137132, “The synthesis and SAR of 2-arylsulfanyl-phenyl piperazinyl acetic acids as glyT-1 inhibitors” (Bioorg Med Chem Lett, 2004)

How the values were obtained:
[1] = biological target: T1, Sodium- and chloride-dependent glycine transporter 1 (Homo sapiens, UniProt P48067); assay: Inhibition of uptake of [3H]-glycine into cells transfected with human GlyT-1b transporter
T1 sequence (P48067 whole entry): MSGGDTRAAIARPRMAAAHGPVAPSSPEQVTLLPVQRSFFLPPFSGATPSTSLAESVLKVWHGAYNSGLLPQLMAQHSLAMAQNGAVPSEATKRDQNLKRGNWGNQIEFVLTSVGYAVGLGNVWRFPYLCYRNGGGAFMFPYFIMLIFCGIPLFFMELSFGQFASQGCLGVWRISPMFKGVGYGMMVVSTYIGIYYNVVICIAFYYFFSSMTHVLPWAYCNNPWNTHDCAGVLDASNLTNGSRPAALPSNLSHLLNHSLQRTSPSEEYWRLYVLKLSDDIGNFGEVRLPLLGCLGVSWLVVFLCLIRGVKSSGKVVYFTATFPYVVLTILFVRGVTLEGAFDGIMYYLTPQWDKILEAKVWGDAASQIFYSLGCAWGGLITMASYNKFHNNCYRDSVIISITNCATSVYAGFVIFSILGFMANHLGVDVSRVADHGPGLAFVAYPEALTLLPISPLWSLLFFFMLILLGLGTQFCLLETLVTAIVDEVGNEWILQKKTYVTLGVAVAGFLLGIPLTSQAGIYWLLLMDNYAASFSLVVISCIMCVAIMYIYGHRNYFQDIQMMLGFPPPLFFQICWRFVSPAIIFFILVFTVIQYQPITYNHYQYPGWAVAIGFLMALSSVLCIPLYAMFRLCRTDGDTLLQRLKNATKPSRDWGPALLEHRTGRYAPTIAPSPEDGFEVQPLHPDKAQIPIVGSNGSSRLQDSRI

[2] = Plasma clearance in rat; format: ADME, organism-based
[3] = Oral bioavailability in rat; format: ADME, organism-based; conditions: in vivo
How it was run: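 Rat pharmacokinetics, oral dosing as a solution.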

[4] = Half-life in rat; format: ADME; conditions: in vivo
Rattus norvegicus = assay: Compound tested for increase in levels of glycine in the ventral hippocampus at a dose of 4.6 mg/kg after 60 min of s.c. administration; format: functional
How it was run: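 In vivo microdialysis in freely moving rats, ventral hippocampus. Compound given subcutaneously. Extracellular glycine measured, with mean basal pre-injection values normalised to 100%; n is the number of animals.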

SMILES	IC50 [1]	other results
COc1ccc(Sc2ccccc2N2CCN(CC(=O)O)C(C)(C)C2)cc1	1500 nM	–
CC1CN(c2ccccc2Sc2ccc(O)cc2)C(C)CN1CC(=O)O (stereo not drawn)	3600 nM	–
CC(=O)Nc1ccc(Sc2ccccc2N2CC(C)N(CC(=O)O)CC2C)cc1 (stereo not drawn)	22000 nM	–
COc1ccc(Sc2ccc(Cl)cc2N2CCN(CC(=O)O)C(C)C2)cc1 (stereo not drawn)	290 nM	–
COc1ccc(Sc2ccccc2N2C[C@@H](C)N(CC(=O)O)C[C@@H]2C)cc1	160 nM	–
Cc1ccc(Sc2ccccc2N2CC(C)N(CC(=O)O)CC2C)cc1 (stereo not drawn)	550 nM	–
COc1ccc(Sc2ccc(OC)cc2N2CC(C)N(CC(=O)O)CC2C)cc1 (stereo not drawn)	> 50000 nM	–
COc1ccc(Sc2ccc(Cl)cc2N2CCN(CC(=O)O)[C@@H](C)C2)cc1	1400 nM	–
COc1ccc(Sc2ccc(OC)cc2N2CCN(CC(=O)O)C(C)C2)cc1 (stereo not drawn)	4600 nM	–
COc1ccc(Sc2ccc(C)cc2N2CCN(CC(=O)O)C(C)C2)cc1 (stereo not drawn)	1600 nM	–
COc1ccc(Sc2ccccc2N2C[C@@H](C)N(CC(=O)O)C[C@H]2C)cc1	16000 nM	–
COc1ccc(Sc2ccc(Cl)cc2N2CCN(CC(=O)O)[C@H](C)C2)cc1	150 nM	clearance [2]: 6.67 mL/min/kg; bioavailability [3]: 100%; half-life [4]: 4 h; Increase (Rattus norvegicus): 140%
CC1CN(c2ccccc2Sc2ccccc2)C(C)CN1CC(=O)O (stereo not drawn)	2900 nM	–
COc1ccc(Sc2ccccc2N2CCN(CC(=O)O)C(C)C2)cc1 (stereo not drawn)	1700 nM	–

Now from value to compound, other results behind:

IC50 [1]	SMILES	other results
> 10000 nM	COc1ccc(Sc2ccccc2N2CCN(CC(=O)O)CC2C)cc1 (stereo not drawn)	–
360 nM	CC1CN(c2ccccc2Sc2ccc(Cl)cc2)C(C)CN1CC(=O)O (stereo not drawn)	–
> 10000 nM	CC1CN(c2ccccc2Sc2ccc(-c3ccccc3)cc2)C(C)CN1CC(=O)O (stereo not drawn)	–
580 nM	COc1ccc(Sc2ccccc2N2CC(C)N(CC(=O)O)CC2C)cc1 (stereo not drawn)	–
53000 nM	COc1ccc(Sc2ccccc2N2C[C@H](C)N(CC(=O)O)C[C@H]2C)cc1	–
18000 nM	COc1ccc(Sc2ccccc2N2C[C@H](C)N(CC(=O)O)C[C@@H]2C)cc1	–
1900 nM	CC1CN(c2ccccc2Sc2ccc(F)cc2)C(C)CN1CC(=O)O (stereo not drawn)	–
1700 nM	COc1ccc(Sc2ccc(Cl)cc2N2CC(C)N(CC(=O)O)CC2C)cc1 (stereo not drawn)	–
> 10000 nM	COc1ccc(Sc2ccccc2N2CCN(CC(=O)O)CC2)cc1	–
320 nM	CN(CC[C@@H](Oc1ccc(C(F)(F)F)cc1)c1ccccc1)CC(=O)O	–
